zfTRPN1 agonist – activates the zebrafish TRPN1 channel; HEK293 zebrafish TRPN1-YFP, Fluo-8 calcium fluorescence; 100% = response to 87 µM carbachol; AID 1424; activation, % at 3 µM; 220,000 tested, 0.18% active;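 active means activation above its plate's cutoff, the mean activation of test wells on that plate plus 3 SD, cut at about 19% in these data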;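 further: 0% = DMSO alone and 100% = 87 µM carbachol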
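Assay system: Zebrafish TRPN1-YFP in HEK293 cells | Incubation: Dye loading 1 h at 37 °C, then 30 min room temperature | Measured by: Kinetic Fluo-8 fluorescence, ex 470-495, em 515-575 nm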
OXTR ag – agonists of human oxytocin receptor; CHO-OTR cells, Fluo-8 calcium fluorescence; normalized: DMSO 0%, oxytocin 100%; activation, % at 3 µM; 320,000 tested, 0.32% active;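 active means activation above the mean of all tested compounds plus 3 SD, cutoff set per screening run, cut at about 20% in these data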;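 further: peak over basal fluorescence ratio from a 100 s FLIPR kinetic read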
V1R ag counter – counter-screen for oxytocin receptor agonists: human V1a receptor agonists; activation, % at 3 µM; P37288; 320,000 tested, 0.25% active; AID 2797; CHO-V1R cells, Fluo-8 calcium fluorescence, agonist mode; 0% DMSO, 100% 3 nM vasopressin;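 active means activation above the mean activation of all tested compounds plus 3 SD, per screening run, cut at about 20% in these data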;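 further: signal is peak over basal fluorescence ratio across a 100 second FLIPR read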
OXTR potentiate – potentiates the human oxytocin receptor response; activation, % at 3 µM; 320,000 tested, 0.061% active; CHO-OTR cells, Fluo-8 calcium fluorescence, potentiator mode; 0% = oxytocin EC15, 100% = EC100;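 active means activation above that plate's cutoff, the mean activation of tested compounds plus 3 SD, cut at about 6.6% in these data, passing the limit was not always enough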;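 further: 100% uses oxytocin at 75 nM as the full agonist control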
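Measured by – Fluo-8 calcium dye fluorescence · Test system – human OTR in CHO cells · Dosing – one concentration, 3.0 µM compound · Controls – EC15 oxytocin alone as 0%, 75 nM oxytocin as 100% · Evaluation – normalized max/min fluorescence ratio, % activation · Timing – 6 min pre-incubation, 100 s read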
TRPML3 ag – activates the human TRPML3 channel; Q8TDD5; HEK293 TRPML3-YFP, Fluo-8 calcium fluorescence; 100% = the carbachol control signal; activation, % at 3 µM; 220,000 tested, 0.29% active;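 active means activation above its plate's cutoff, the mean activation of the plate's test wells plus 3 SD, cut at about 12% in these data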;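 further: 0% = DMSO only wells and 100% = carbachol wells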
Target sequence (Q8TDD5 whole entry, looked up): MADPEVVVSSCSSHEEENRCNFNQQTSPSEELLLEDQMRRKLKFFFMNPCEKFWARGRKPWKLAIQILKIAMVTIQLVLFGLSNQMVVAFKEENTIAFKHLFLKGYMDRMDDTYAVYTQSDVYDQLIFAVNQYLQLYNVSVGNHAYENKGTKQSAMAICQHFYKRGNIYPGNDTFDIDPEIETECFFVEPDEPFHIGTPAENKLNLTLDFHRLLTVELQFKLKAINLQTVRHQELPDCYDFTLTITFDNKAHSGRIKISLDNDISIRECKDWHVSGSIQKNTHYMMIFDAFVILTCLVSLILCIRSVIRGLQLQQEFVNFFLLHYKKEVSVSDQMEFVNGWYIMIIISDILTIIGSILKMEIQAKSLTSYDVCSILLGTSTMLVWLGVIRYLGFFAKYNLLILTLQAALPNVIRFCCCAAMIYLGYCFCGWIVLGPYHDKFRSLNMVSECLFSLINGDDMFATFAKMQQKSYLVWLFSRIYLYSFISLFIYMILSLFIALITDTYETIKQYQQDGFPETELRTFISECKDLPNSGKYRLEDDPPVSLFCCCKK
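Test system: HEK293 cells stably carrying human TRPML3-YFP; Doses: single dose, 3 µM final nominal compound, 0.3% DMSO final; Schedule: dye loading 1 h 37 °C then 30 min ambient, 125 s read; Technique: Fluo-8 calcium fluorescence; Benchmarks: high control carbachol 87 µM, low control DMSO.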
OXTR agonist cf – confirmation of human oxytocin receptor agonists; shares compounds with OXTR ag; CHO-OTR cells, Fluo-8 calcium fluorescence, agonist; 390 tested, 20% active; AID 434963; activation, % at 3 µM;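 active means mean activation above about 20% derived from the earlier single-dose screen, limit read from the data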;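 further: peak over minimum fluorescence ratio per well during a 100 second FLIPR read; 0% = DMSO alone and 100% = oxytocin high control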
V1aR counter 3x – counter-screen for oxytocin receptor agonists: V1a receptor agonists | CHO-V1R cells, Fluo-8 calcium fluorescence, agonist | 390 tested, 10% active | shares compounds with OXTR ag | activation, % at 3 µM;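 active means mean activation over triplicate exceeds the hit threshold set in the earlier primary screen, cut at about 20% in these data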;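 further: peak over basal fluorescence ratio within a 100 second read; 0% = DMSO alone and 100% = 3 nM vasopressin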
* = called active by the depositor; / = not tested or not shown. Shown are actives, neighbours in structure and some others; about 0.55% of the full set was active somewhere.

SMILES	zfTRPN1 agonist	OXTR ag	V1R ag counter	OXTR potentiate	TRPML3 ag	OXTR agonist cf	V1aR counter 3x
CCOc1ccc(CN(C)c2ccc(S(=O)(=O)N3CCN(C)CC3)cc2[N+](=O)[O-])cc1OC	/	22.3*	12.4	-11.6	/	10.2	8.9
O=C(O)c1cccc(OS(=O)(=O)c2cc(Br)ccc2Br)c1	/	2.3	2.3	-8.3	/	/	/
COC(=O)CSc1nc(C)c2c(n1)CCCC2	-0.5	-0.3	-0.3	-6.2	0.2	/	/
Cc1c(Cl)cccc1NC(=S)N1CCC(N(C)CC2CCCO2)CC1 (stereo not given)	-0.3	2.2	0.0	-2.5	1.2	/	/
CCCC/C=C/[C@H](c1ccccc1)[C@H](CO)Cc1cccnc1	/	-1.8	-1.1	-5.6	/	/	/
COc1ccc(NS(=O)(=O)c2ccc(N3CCOCC3)c(N)c2)cc1	/	20.4*	12.0	-9.4	/	11.0	10.5
Cc1ccc(C)c(N2CCN(C(=O)c3cccn4c(=O)c5sccc5nc34)CC2)c1	-0.1	31.0*	8.9	-13.1	0.7	9.8	5.3
CN(CC(=O)Nc1ccc(N2CCOCC2)cc1)C(=O)CCNC(=O)c1ccc(Br)cc1	/	-0.4	0.0	-10.1	/	/	/
CC1Cc2ccccc2N1C(=O)COC(=O)CCc1nc2ccccc2c(=O)[nH]1 (stereo not given)	-0.5	-2.1	-0.7	-6.6	-0.8	/	/
COc1ccc(OC)c(NC(=O)Cc2nn(C)c(=O)c3ccccc23)c1	4.6	20.1*	7.2	-19.9	2.6	6.7	8.8
Cc1cc(C)c2c(=O)n(CC(=O)Nc3ccc(Br)c(C)c3)sc2n1	3.7	37.4*	20.1	-11.8	5.7	10.4	6.6
COc1ccccc1-[n+]1c(C)cc(/C=C2\Sc3ccccc3N2C)cc1C	26.0*	25.5*	12.1	-14.1	11.8*	26.0*	25.6*
CN(C)NC(=S)Nc1cccc(C(F)(F)F)c1	-0.4	-0.7	0.4	3.7	0.2	/	/
O=C(Nc1ccc(S(=O)(=O)N2CCCCC2)cc1)c1ccc(CN2CCOCC2)cc1	11.7	20.1*	16.8	-12.1	5.8	6.7	8.8
CC1CN(c2ccc([N+](=O)[O-])c(NCCOc3ccccc3)c2)CC(C)N1 (stereo not given)	/	24.2*	7.2	-15.2	/	3.6	3.7
CN(c1ccccc1)c1ccc(/C=C/[N+](=O)[O-])cc1	16.5	28.8*	15.2	-11.7	10.1	25.6*	32.4*
Cc1ccc(OC(=O)c2ccc(Br)o2)cc1	-1.5	26.8*	15.3	-16.8	-0.5	1.7	9.1
CC(=O)C1=C(O)C(=O)N(c2cccc(Br)c2)C1c1ccccc1Cl (stereo not given)	/	10.4	13.9	-4.7	/	/	/
CCOC(=O)/C(C#N)=C/Nc1ccccc1NS(=O)(=O)c1cccc(C(C)=O)c1	0.3	49.8*	1.6	-1.1	0.1	0.7	1.0
COc1ccc(OC)c(S(=O)(=O)N2CCc3ccccc32)c1	-1.8	-0.8	-0.7	-4.3	2.3	/	/
CCOC(=O)c1csc(NC(=O)CSc2nnnn2-c2ccc3c(c2)OCCO3)n1	6.0	22.8*	16.4	-9.4	2.6	8.5	7.0
CCCn1nc(C(=O)NNC(=O)CSC(C)C(=O)Nc2cc(C)on2)c2ccccc2c1=O (stereo not given)	/	-1.4	-1.1	5.1	/	/	/
NC(=O)c1cccc(-c2cc(Nc3ccc(OC(F)(F)F)cc3)ncn2)c1	/	-0.2	1.8	-10.5	/	/	/
CCOC(=O)/C(C#N)=C/Nc1ccccc1NS(=O)(=O)c1ccc(C)c(C)c1	-1.6	0.9	0.1	-3.8	0.5	/	/
C=CCn1cc(F)c(=O)n(CC=C)c1=O	-0.2	0.8	0.4	-6.8	1.4	/	/
O=C(c1ccccc1)c1ccc(C(=O)N2CCCC(C(F)(F)F)C2)cc1 (stereo not given)	/	-1.6	0.5	-14.8	/	/	/
Cc1ccccc1OCCNc1cc(N2CC(C)NC(C)C2)ccc1[N+](=O)[O-] (stereo not given)	7.2	20.3*	14.4	-7.4	2.6	13.1	4.6
